In assay [1] the target is Gamma-secretase (Homo sapiens) (UniProt Q96BI3+Q9NZ42+Q8WW43+P49768+Q92542+P49810). Kind of assay: Selectivity ratio of IC50 for gamma secretase-mediated total amyloid beta production to IC50 for gamma secretase-mediated amyloid beta42 production in HEK293 cells. It is filed as cell-based. The essentials: (§1)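 HEK293 cells stably transfected with APPsw-lon (pcDNA3.1) treated with compound for 5 h. Aβ in the conditioned medium measured by MSD electrochemiluminescent sandwich immunoassay, using TAG-G2-11/biotin-4G8 for Aβ42 and TAG-W02/biotin-4G8 for total Aβ. IC50 values derived for each, and the ratio taken as total Aβ IC50 over Aβ42 IC50.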

Another assay deals with Gamma-secretase. Kind of assay: Inhibition of gamma secretase-mediated amyloid beta42 production in HEK293 cells by sandwich immunoassay. It is filed as cell-based, Homo sapiens. The essentials: as §1
Assay [2] has as its system Rattus norvegicus. Kind of assay: Antialzheimer activity in CD rat assessed as decrease in amyloid beta42 level in CSF at 30 mg/kg, po after 3 hrs. The format is functional. The essentials:
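Male CD rats (~100 g) given a single oral dose of 30 mg/kg formulated in 20% hydroxypropyl β-cyclodextrin. CSF sampled 3 h after dosing, stored at -80 °C, and CSF Aβ42 quantified with AlphaLISA amyloid assay kits. Effect expressed as % change in Aβ42.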

In assay [3] the test system is Rattus norvegicus. Kind of assay: Antialzheimer activity in CD rat assessed as decrease in amyloid beta42 level in brain at 30 mg/kg, po after 3 hrs. The format is functional. The procedure, abridged: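 Male CD rats (~100 g) dosed orally at 30 mg/kg in 20% hydroxypropyl β-cyclodextrin, brains taken 3 h later and frozen on dry ice. Half cortex homogenized and extracted in 5 M guanidine-HCl/50 mM Tris-HCl pH 8, sonicated, and cleaned up by solid-phase extraction. Eluate dried and resuspended in PBS/0.5% Tween 20, then Aβ42 read by AlphaLISA. Result given as % change.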

Here are results for 35 compounds from ChEMBL document CHEMBL1641493, “Discovery of fused 5,6-bicyclic heterocycles as γ-secretase modulators” (Bioorg Med Chem Lett, 2011).

Calls of active or inactive are those of the source. The calls are words filed in the database; no cut-off is given here.

What is called IC50 is the concentration at which inhibition is half-maximal. A higher IC50 goes with lower potency. In general, inhibition in vivo refers to the change of the read-out against control, counted positive when it falls.

In the case of `COc1cc(-c2nnc3n2CCCN3C(=O)c2ccc(F)cc2)ccc1-n1cnc(C)c1`, in assay [1], the Ratio IC50 amounted to 1. Besides, the 50% inhibitory concentration (IC50) against Gamma-secretase is 19.3 µM.

On to `COc1cc(-c2nnc3n2CCCN3)ccc1-n1cnc(C)c1`, for which, in assay [1], the Ratio IC50 came to 1. At Gamma-secretase, this compound registered an IC50 of 20 µM.

As for `COc1cc(-c2nnc3n2CCCN3Cc2ccc(Cl)c(Cl)c2)ccc1-n1cnc(C)c1`, the Ratio IC50 in assay [1] turned out to be 159. At Gamma-secretase, half-maximal inhibition (IC50) required 0.126 µM.

Take `COc1cc(-c2nnc3n2CCCN3C(C)c2cc(F)c(F)c(F)c2)ccc1-n1cnc(C)c1` (stereo not drawn): the Ratio IC50 in assay [1] came to 165. It took 0.116 µM to reach half-maximal inhibition against Gamma-secretase (IC50).

On to `COc1cc(-c2onc3c2CCCN3[C@@H](C)c2ccc(F)cc2)ccc1-n1cnc(C)c1`, for which the Ratio IC50 in assay [1] was determined as 38. This compound returned an IC50 on Gamma-secretase of 0.465 µM.

For `COc1cc(-c2nnc3n2CCCN3Cc2ccc(C#N)cc2)ccc1-n1cnc(C)c1`, the Ratio IC50 in assay [1] was 3. On Gamma-secretase, this compound had a 50% inhibitory concentration (IC50) of 2.53 µM.

For the compound `COc1cc(-c2noc3c2CCCN3[C@@H](C)c2ccc(F)cc2)ccc1-n1cnc(C)c1`, the Ratio IC50 in assay [1] worked out at 29. Also, the IC50 against Gamma-secretase came to 0.448 µM.

In the case of `CCCC(c1ccc(F)cc1)N1CCCn2c(-c3ccc(-n4cnc(C)c4)c(OC)c3)nnc21` (stereo not drawn), the Ratio IC50 in assay [1] came out at 138. The same compound showed an IC50 against Gamma-secretase of 0.145 µM.

For `CC[C@@H](c1ccc(F)cc1)N1CCCc2c(-c3ccc(-n4cnc(C)c4)c(OC)c3)noc21`, the Ratio IC50 in assay [1] came out at 17. At Gamma-secretase, this compound came in with a half-maximal inhibitory concentration (IC50) of 0.875 µM.

Take `CCCCC(=O)N1CCCn2c(-c3ccc(-n4cnc(C)c4)c(OC)c3)nnc21`: the Ratio IC50 in assay [1] was found to be 10. Moreover, the IC50 against Gamma-secretase is 2.07 µM.

For `COc1cc(-c2noc3c2CCCN3[C@@H](C)c2cc(F)c(F)c(F)c2)ccc1-n1cnc(C)c1`, the Ratio IC50 in assay [1] was 37. Besides, inhibition against Gamma-secretase was half-maximal at 0.54 µM (IC50).

For `COc1cc(-c2nnc3n2CCCN3Cc2ccc(F)c(F)c2)ccc1-n1cnc(C)c1`, the Ratio IC50 in assay [1] came out at 36. Half-maximal inhibition at Gamma-secretase (IC50) was put at 0.552 µM.

Consider `COc1cc(-c2n[nH]c3c2CCCN3C(C)c2ccc(F)cc2)ccc1-n1cnc(C)c1` (stereo not drawn), for which the Ratio IC50 in assay [1] stood at 46. This compound also registered an IC50 against Gamma-secretase of 0.164 µM.

`COc1cc(-c2nnc3n2CCCN3C(C)c2c(F)cc(F)cc2F)ccc1-n1cnc(C)c1` (stereo not drawn): the Ratio IC50 in assay [1] is 58. The same compound yielded an IC50 against Gamma-secretase of 0.342 µM.

For the compound `COc1cc(-c2nnc3n2CCCN3C(C)c2ccc(F)cc2)ccc1-n1cnc(C)c1` (stereo not drawn), the Ratio IC50 in assay [1] was 39. This compound yielded an IC50 against Gamma-secretase of 0.509 µM.

As for `COc1cc(-c2nnc3n2CCCN3C(=O)Cc2ccc(F)cc2)ccc1-n1cnc(C)c1`, the Ratio IC50 in assay [1] worked out at 10. The same compound had an IC50 on Gamma-secretase of 1.92 µM.

Take `COc1cc(-c2noc3c2CCCN3[C@@H](C)c2cc(F)cc(F)c2)ccc1-n1cnc(C)c1`: the Ratio IC50 in assay [1] was 21. The IC50 on Gamma-secretase was found to be 0.935 µM.

With `COc1cc(-c2onc3c2CCCN3[C@@H](C)c2ccccc2)ccc1-n1cnc(C)c1`, the Ratio IC50 in assay [1] stood at 37. Moreover, on Gamma-secretase, 0.537 µM corresponded to half-maximal inhibition (IC50).

`COc1cc(-c2nnc3n2CCCN3C(c2ccccc2)C2CC2)ccc1-n1cnc(C)c1` (stereo not drawn): in assay [1], the Ratio IC50 was 1. At Gamma-secretase, the IC50 came to 20 µM.

`COc1cc(-c2nnc3n2CCCN3Cc2ccc(F)cc2)ccc1-n1cnc(C)c1`: the Ratio IC50 in assay [1] amounted to 31. The compound also yielded an IC50 on Gamma-secretase of 0.649 µM.

For `COc1cc(-c2nnc3n2CCCN3C(c2ccc(F)cc2)C2CC2)ccc1-n1cnc(C)c1` (stereo not drawn), the Ratio IC50 in assay [1] stood at 1. Besides, the IC50 against Gamma-secretase came out at 16.4 µM.

Turning to `COc1cc(-c2nnc3n2CCCN3S(=O)(=O)c2ccc(F)cc2)ccc1-n1cnc(C)c1`, the Ratio IC50 in assay [1] was 9. Moreover, at Gamma-secretase, it took 2.21 µM to reach half-maximal inhibition (IC50).

On to `CC[C@H](c1cc(F)c(F)c(F)c1)N1CCCc2c(-c3ccc(-n4cnc(C)c4)c(OC)c3)n[nH]c21`, for which the Ratio IC50 in assay [1] was found to be 96. For the same compound, it took 0.209 µM to reach half-maximal inhibition on Gamma-secretase (IC50).

As for `COc1ccc(CN2CCCn3c(-c4ccc(-n5cnc(C)c5)c(OC)c4)nnc32)cc1`, in assay [1], the Ratio IC50 was 14. Besides, the IC50 against Gamma-secretase turned out to be 1.41 µM.

For `CCC(c1cc(F)c(F)c(F)c1)N1CCCc2c(-c3ccc(-n4cnc(C)c4)c(OC)c3)n[nH]c21` (stereo not drawn), the Ratio IC50 in assay [1] is 99. This compound also had an IC50 against Gamma-secretase of 0.201 µM.

With `COc1cc(-c2noc3c2CCCN3[C@H](C)c2ccc(F)cc2)ccc1-n1cnc(C)c1`, the Ratio IC50 in assay [1] turned out to be 14. At Gamma-secretase, this compound yielded an IC50 of 1.39 µM.

Take `COc1cc(-c2nnc3n2CCCN3C(=O)N2CCOCC2)ccc1-n1cnc(C)c1`: the Ratio IC50 in assay [1] was determined as 1. The compound also yielded an IC50 on Gamma-secretase of 20 µM.

In the case of `CCCCCN1CCCn2c(-c3ccc(-n4cnc(C)c4)c(OC)c3)nnc21`, the Ratio IC50 in assay [1] came out at 14. Further, half-maximal inhibition at Gamma-secretase (IC50) was put at 1.41 µM.

On to `CCC(c1ccc(F)cc1)N1CCCn2c(-c3ccc(-n4cnc(C)c4)c(OC)c3)nnc21` (stereo not drawn), for which the Ratio IC50 in assay [1] was 128. This compound came in with an IC50 on Gamma-secretase of 0.156 µM.

As for `COc1cc(-c2onc3c2CCCN3Cc2ccc(F)cc2)ccc1-n1cnc(C)c1`, the Ratio IC50 in assay [1] was 48. In addition, the inhibition entry with Rattus norvegicus [2] and in the assay on Rattus norvegicus [3] was “inactive” throughout. This compound also yielded an IC50 against Gamma-secretase of 0.356 µM.

As to `CC[C@@H](c1cc(F)c(F)c(F)c1)N1CCCc2c(-c3ccc(-n4cnc(C)c4)c(OC)c3)n[nH]c21`, the Ratio IC50 in assay [1] came out at 164. In addition, the inhibition in vivo at 30 mg/kg in the assay on Rattus norvegicus [2] is 26%. This compound registered an IC50 against Gamma-secretase of 0.122 µM.

Regarding `COc1cc(-c2nnc3n2CCCN3C(=O)C(C)c2ccc(F)cc2)ccc1-n1cnc(C)c1` (stereo not drawn), the Ratio IC50 in assay [1] turned out to be 41. The compound further returned a 50% inhibitory concentration (IC50) at Gamma-secretase of 0.485 µM.

Take `COc1cc(-c2nnc3n2CCCN3CCc2ccc(F)cc2)ccc1-n1cnc(C)c1`: the Ratio IC50 in assay [1] was found to be 32. The 50% inhibitory concentration (IC50) against Gamma-secretase amounted to 0.619 µM.

Consider `COc1cc(-c2onc3c2CCCN3Cc2cc(F)cc(F)c2)ccc1-n1cnc(C)c1`, for which the Ratio IC50 in assay [1] turned out to be 46. Also, the IC50 on Gamma-secretase was found to be 0.44 µM.

As to `COc1cc(/C=C2\CCCN([C@@H](C)c3ccc(F)cc3)C2=O)ccc1-n1cnc(C)c1`, the inhibition in vivo at 30 mg/kg with Rattus norvegicus [2] is 55%; in the assay on Rattus norvegicus [3] it was 44%.
